mABHD4 FP: ABHD4 (mouse) inhibition, primary FP screen; Q8VD66; purified mABHD4, FP-Rh probe fluorescence polarization; inhibition, % at 8.92 µM; 370,000 compounds, 0.54% hits; AID 720543;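 active = inhibition exceeding the mean over every tested compound plus 3 SD, cut at about 30% in these data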;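 note: 0% = plate median of compound wells and 100% = S159A mutant with DMSO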
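system = mouse ABHD4 enzyme, wild type | medium = HEPES pH 7.0, NaCl, Pluronic buffer | also added = FP-Rh probe | incubation = Enzyme–compound pre-incubation 45 min, then probe 60 min, both 25 °C | technique = fluorescence polarization, excitation 525 nm, emission 598 nm, BODIPY TMR filters | controls = S159A mutant high control, sample median low control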
HTRA1 inhibitor: blocks human HTRA1 serine peptidase; AID 504803; recombinant HTRA1, FP-rhodamine activity-based probe, fluorescence polarization; inhibition, % at 5.96 µM; 340,000 compounds, 0.5% hits; in the data active = inhibition above about 36%;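 note: 0% = enzyme with DMSO and 100% = wells lacking enzyme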
Target sequence (Q92743 whole entry, looked up): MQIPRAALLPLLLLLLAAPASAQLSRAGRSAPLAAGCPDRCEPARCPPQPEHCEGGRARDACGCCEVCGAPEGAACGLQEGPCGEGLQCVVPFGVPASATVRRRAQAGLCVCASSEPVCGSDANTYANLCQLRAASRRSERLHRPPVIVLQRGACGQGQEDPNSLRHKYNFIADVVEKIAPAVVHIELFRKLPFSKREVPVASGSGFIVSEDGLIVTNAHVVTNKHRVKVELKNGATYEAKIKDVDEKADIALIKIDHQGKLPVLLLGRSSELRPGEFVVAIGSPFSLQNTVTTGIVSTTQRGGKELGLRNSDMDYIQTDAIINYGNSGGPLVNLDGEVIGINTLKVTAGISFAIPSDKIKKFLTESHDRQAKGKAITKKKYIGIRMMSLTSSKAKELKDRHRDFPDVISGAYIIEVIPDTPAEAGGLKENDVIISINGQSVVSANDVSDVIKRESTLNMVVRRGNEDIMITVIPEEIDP
SIAE inh: human SIAE inhibition, primary screen; Q9HAT2; SIAE FP-Rh probe binding, fluorescence polarization; inhibition, % at 9.66 µM; 370,000 compounds, 0.69% hits; AID 1053197;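 active = inhibition above a cutoff: mean of compounds within the control limits plus 3 SD of those, cut at about 17% in these data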;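 note: 0% = plate median of compound wells and 100% = probe without SIAE protein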
RBBP9 inhibitor: blocks human serine hydrolase RBBP9; O75884; recombinant RBBP9, FP-Rh probe fluorescence polarization; inhibition, % at 7.94 µM; 220,000 compounds, 0.2% hits; AID 1515;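 active = inhibition above the campaign mean of all tested compounds plus 3 SD, cut at about 14% in these data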;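 note: plate controls were DMSO wells with RBBP9 for no effect and wells lacking RBBP9 protein for full effect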
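System: RBBP9 protein / Quantity: 2.5 µM RBBP9 dispensing solution, before mixing / Also added: Serine-hydrolase probe FP-Rh, 375 nM pre-mixing / Dosing: 7.94 µM single dose, 0.794% DMSO / Timing: enzyme-compound preincubation 30 min, then probe labeling 45 min, 25 °C / Signal: FP readout at 525/598 nm / Controls: DMSO-treated enzyme wells and wells lacking RBBP9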
ABHD4 confirm: confirmation of mouse ABHD4 inhibitors | 1,800 compounds, 55% hits | purified mABHD4, FP-Rh probe fluorescence polarization | shares compounds with mABHD4 FP | AID 720658 | inhibition, % at 8.92 µM;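 active = mean inhibition across replicates above the hit cutoff set in the primary screen, cut at about 30% in these data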;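 note: 0% = wild-type ABHD4 with DMSO and 100% = catalytically dead S159A mutant with DMSO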
Starred values were filed as active, the others as inactive. Compounds with a hit are over-represented: about 1.4% of the library has one in this group of screens.

`CC(C)(C)c1ccc(S(=O)(=O)Nc2noc3ccccc23)cc1` gave mABHD4 FP 30*, HTRA1 inhibitor -1, SIAE inh 5 and ABHD4 confirm 16.
Screening Cc1cccc(N=Cc2cc3c(cc2[N+](=O)[O-])OCO3)c1 returned mABHD4 FP 41*, HTRA1 inhibitor 40*, SIAE inh 12, RBBP9 inhibitor 1 and ABHD4 confirm 26.
For CCCCCCCC/C=C\CCCCCCCC(=O)O the results were mABHD4 FP 3, HTRA1 inhibitor 2 and SIAE inh 1.
For O=C(NN=Cc1ccc(O)cc1O)c1ccccc1NS(=O)(=O)c1cccs1 the results were mABHD4 FP 33*, HTRA1 inhibitor 20, SIAE inh 9 and ABHD4 confirm 36*.
CCOC(=O)[C@@]12CCC3=C1N(CCC3)C(=O)[C@H](CC(=O)N1CCCC1)C2 was read as mABHD4 FP 3 and SIAE inh 3.
For COC(=O)CCCC1=CC2=CC(=O)C(C)(OC(=O)c3cccs3)C(=O)C2=CN1Cc1ccco1 (configuration not stated) the results were mABHD4 FP 32*, HTRA1 inhibitor 16, SIAE inh 13 and ABHD4 confirm 14.
For Cc1ccc(CN2C(=O)N/C(=C\c3ccc(-c4ccc(C(=O)O)cc4C)o3)C2=O)cc1 the results were mABHD4 FP 43*, HTRA1 inhibitor 5, SIAE inh 0, RBBP9 inhibitor -9 and ABHD4 confirm 40*.
Screening COC(=O)[C@@H](Cc1c[nH]c2ccccc12)NCc1cccc(B(O)O)c1 returned mABHD4 FP 67*, HTRA1 inhibitor 11, SIAE inh 3 and ABHD4 confirm 61*.
`CC(=O)Nc1cc(NC(C)=O)cc(C(=O)OCC(=O)c2ccc3c(c2)NC(=O)CO3)c1` gave mABHD4 FP 46*, HTRA1 inhibitor -3, SIAE inh -4 and ABHD4 confirm 7.
`COc1cccc2sc(NN)nc12` gave mABHD4 FP 92*, HTRA1 inhibitor 28, SIAE inh 0, RBBP9 inhibitor 4 and ABHD4 confirm 44*.
Screening CCCCC(CCC(=O)Nc1cccc([N+](=O)[O-])c1)C(=O)O (configuration not stated) returned mABHD4 FP 10, HTRA1 inhibitor 8, SIAE inh -1 and RBBP9 inhibitor -4.
For CCCCCOc1ccc(/C=c2\sc3nc(=O)c(-c4ccccc4)nn3c2=O)cc1OC the results were mABHD4 FP -2, HTRA1 inhibitor -11, SIAE inh 1 and RBBP9 inhibitor -1.
For CCCOc1ccc(C(=O)N2CCC(Oc3cccnc3)CC2)cc1 the results were mABHD4 FP 4 and SIAE inh 3.
For CC(NC(=O)/C(C#N)=C/c1ccc(Cl)c([N+](=O)[O-])c1)c1ccccc1 (configuration not stated) the results were mABHD4 FP 6, SIAE inh -6 and RBBP9 inhibitor 0.
Screening COc1ccc(C(=O)c2[nH]c(N)c(C(=O)c3c[nH]c4ccccc34)c2-c2ccc(OC)cc2)cc1 returned mABHD4 FP -14 and SIAE inh -10.
Screening CCC(=O)NC(c1ccco1)c1cc(Cl)c2ccccc2c1O (configuration not stated) returned mABHD4 FP 1, HTRA1 inhibitor -4 and SIAE inh 3.
Screening CC(C)(C)CCN1CCC[C@H](NC(=O)COc2ccc(F)c(Cl)c2)C1 returned mABHD4 FP -1 and SIAE inh 4.
c1ccc(CNc2nc(NCC3CC3)nc3cc(-c4ccccc4)sc23)cc1 was read as mABHD4 FP 11 and SIAE inh 10.
`NC(=O)c1ccsc1NC(=O)c1ccc([N+](=O)[O-])o1` gave mABHD4 FP 50*, HTRA1 inhibitor 4, SIAE inh 9 and ABHD4 confirm 56*.
`Cc1nnc(Nc2ccc(O)cc2)[nH]c1=O` gave mABHD4 FP 43*, HTRA1 inhibitor 9, SIAE inh 2, RBBP9 inhibitor -8 and ABHD4 confirm 24.
Screening N#C/C(=C\c1ccc(-c2ccccc2)o1)C(=O)Nn1cnnc1 returned mABHD4 FP 47*, HTRA1 inhibitor -3, SIAE inh -16, RBBP9 inhibitor -7 and ABHD4 confirm 1.
